Reference: ChEMBL document CHEMBL1687889, “Antitumor agents. 284. New desmosdumotin B analogues with bicyclic B-ring as cytotoxic and antitubulin agents” (J Med Chem, 2011)
Activity calls are given as the source filed them. No cut-off for these calls is given here.

Columns and labels:
PC-3 = assay: Antiproliferative activity against human PC3 cells after 3 days by sulforhodamine B assay; type: functional; conditions: PC-3, 72 h
[1] = Antiproliferative activity against human KBVIN cells after 3 days by sulforhodamine B assay; type: functional; conditions: 72 h
Method in brief: (§1)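 Cells grown in RPMI-1640 with 25 mM HEPES, 0.25% sodium bicarbonate, 10% FBS and 100 μg/mL kanamycin. Exposed to compound for 3 days, with at most 0.5% v/v DMSO. Attached cells fixed in cold 50% TCA, stained with 0.4% sulforhodamine B, and the bound dye solubilized. A562 read. GI50 is the concentration giving a 50% absorbance drop versus untreated cells.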

A549 = assay: Antiproliferative activity against human A549 cells after 3 days by sulforhodamine B assay; type: functional; conditions: A549, 72 h; method in brief: as §1
MCF7 [2] = assay: Antiproliferative activity against human MCF7 cells at 20 ug/ml after 3 days by sulforhodamine B assay; type: functional, cell-based
KB = assay: Antiproliferative activity against human KB cells after 3 days by sulforhodamine B assay; type: functional; conditions: 72 h; method in brief: as §1
HCT-8 [3] = assay: Antiproliferative activity against human HCT8 cells after 3 days by sulforhodamine B assay; type: functional; conditions: HCT-8, 72 h; method in brief: as §1
HepG2 [4] = assay: Antiproliferative activity against human HepG2 cells after 3 days by sulforhodamine B assay; type: functional; conditions: HepG2, 72 h
Method in brief: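 Sulforhodamine B assay over 3 days in culture, with at most 0.5% v/v DMSO. Attached cells fixed in cold 50% TCA, stained with 0.4% SRB, and the dye solubilized. Absorbance read at 562 nm. GI50 is the concentration causing a 50% fall in absorbance relative to untreated cells.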

MCF7 [5] = assay: Antiproliferative activity against human MCF7 cells after 3 days by sulforhodamine B assay; type: functional; conditions: MCF7, 72 h
HCT-8 [6] = assay: Antiproliferative activity against human HCT8 cells at 20 ug/ml after 3 days by sulforhodamine B assay; type: functional, cell-based
[7] = Displacement of [3H]colchicine from tubulin at 5 uM for 10 mins
Method in brief: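 1.0 μM tubulin incubated with 5.0 μM [3H]colchicine and 5.0 μM inhibitor for 10 min at 37 °C, when control samples reach about 40–60% of maximal colchicine binding. Result given as percent inhibition of colchicine binding.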

[8] = Inhibition of tubulin assembly after 20 mins by turbidimetric assay; conditions: read-out: IC50
Method in brief: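 Turbidimetry at 350 nm. 10 μM (1.0 mg/mL) tubulin preincubated with compound for 15 min at 30 °C without GTP, then chilled, and 0.4 mM GTP added. Turbidity followed for 20 min at 30 °C after a temperature jump from 0 °C. IC50 is the concentration halving the turbidity increase relative to control.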

DU-145 = assay: Antiproliferative activity against human DU145 cells after 3 days by sulforhodamine B assay; type: functional; conditions: DU-145, 72 h
HepG2 [9] = assay: Antiproliferative activity against human HepG2 cells at 20 ug/ml after 3 days by sulforhodamine B assay; type: functional, cell-based

Row | GI50 (PC-3) | GI50 (A549) | GI50 (KB) | GI50 (HCT-8 [3]) | GI50 (HepG2 [4]) | GI50 (MCF7 [5]) | inhibition [7] | IC50 [8] | GI50 (DU-145) | SMILES | GI50 [1] | Activity (MCF7 [2]) | Activity (HCT-8 [6]) | Activity (HepG2 [9])
1 | 5.82 µM | 17.2 µM | 14.8 µM | 5.82 µM | 15.1 µM | – | – | – | – | CCC1=C(O)c2c(oc(-c3cc4ccccc4o3)cc2=O)C(CC)(CC)C1=O | 14.6 µM | inactive | – | –
2 | 12.4 µM | 17.4 µM | 19.9 µM | 17.4 µM | 16.7 µM | 13.7 µM | – | – | – | CCC1=C(O)c2c(oc(-c3c(C)ccc4ccccc34)cc2=O)C(CC)(CC)C1=O | 19.9 µM | – | – | –
3 | 1.45 µM | 1.73 µM | 0.29 µM | 1.16 µM | – | 1.73 µM | – | – | – | CC1=C(O)c2c(oc(-c3cccc4ccccc34)cc2=O)C(C)(C)C1=O [2-(NAPHTHALEN-1-YL)DESMOSDUMOTIN B] | 0.58 µM | – | – | –
4 | – | 0.007 µM | 0.004 µM | 0.036 µM | – | – | – | – | – | CC[C@]1(O)C[C@H]2CN(CCc3c([nH]c4ccccc34)[C@@](C(=O)OC)(c3cc4c(cc3OC)N(C=O)[C@H]3[C@@](O)(C(=O)OC)[C@H](OC(C)=O)[C@]5(CC)C=CCN6CC[C@]43[C@@H]65)C2)C1 [VINCRISTINE] | 9.09 µM | – | – | –
5 | 8.45 µM | 18.1 µM | 18.1 µM | – | 19.3 µM | 15.7 µM | – | – | – | CCC1=C(O)c2c(oc(-c3ccc(-c4ccccc4)cc3)cc2=O)C(CC)(CC)C1=O | 12.1 µM | – | inactive | –
6 | 12.6 µM | 7.99 µM | 5.93 µM | 9.28 µM | 9.02 µM | – | – | – | – | CCC1=C(O)C2=C(OC(c3cccc4ccccc34)CC2=O)C(CC)(CC)C1=O (stereo unspecified) | 3.87 µM | – | – | –
7 | 1.5 µM | – | 0.76 µM | 1.3 µM | 23.7 µM | – | 36% | 3.7 µM | – | CC1=C(O)c2c(oc(-c3ccc4c(c3)OCCO4)cc2=O)C(C)(C)C1=O | 0.65 µM | – | – | –
8 | 4.78 µM | 16.8 µM | 10.8 µM | 12 µM | 13.4 µM | 8.37 µM | – | – | – | CCC1=C(O)c2c(oc(-c3ccc4cc(OC)ccc4c3)cc2=O)C(CC)(CC)C1=O | 9.57 µM | – | – | –
9 | 6.04 µM | 6.04 µM | 2.17 µM | 2.42 µM | 4.59 µM | 3.62 µM | – | – | – | CCC1=C(O)c2c(oc(-c3ccc4c5c(cccc35)CC4)cc2=O)C(CC)(CC)C1=O | 1.93 µM | – | – | –
10 | 0.91 µM | 0.23 µM | 0.11 µM | 1.08 µM | 0.57 µM | – | 69% | 2.4 µM | – | CC1=C(O)c2c(oc(-c3csc4ccccc34)cc2=O)C(C)(C)C1=O | 0.09 µM | – | – | –
11 | 13.3 µM | 1.25 µM | 0.61 µM | 2.56 µM | 1.33 µM | – | 37% | 2.5 µM | – | CC1=C(O)c2c(oc(-c3ccc(C)c4ccccc34)cc2=O)C(C)(C)C1=O | 0.72 µM | – | – | –
12 | 24.1 µM | 5.95 µM | 7.38 µM | 13.3 µM | 24.1 µM | 14.1 µM | – | – | – | CCC1=C(O)c2c(oc(-c3cccc4ccccc34)cc2=S)C(CC)(CC)C1=S | 5.95 µM | – | – | –
13 | 3.81 µM | 14 µM | 11.2 µM | 19 µM | 15.7 µM | 15.2 µM | – | – | – | CCC1=C(O)c2c(oc(-c3cc4ccccc4s3)cc2=O)C(CC)(CC)C1=O | 9.9 µM | – | – | –
14 | 51.9 µM | 66 µM | 11.3 µM | 19.6 µM | 24.8 µM | – | – | – | 21.5 µM | CCC1=C(O)c2c(oc(-c3c(OC)ccc4sccc34)cc2=O)C(CC)(CC)C1=O | 11.1 µM | – | – | –
15 | 2.39 µM | 1.48 µM | 1.67 µM | 3.35 µM | 1.48 µM | 3.59 µM | 31% | 2.7 µM | – | CCC1=C(O)c2c(oc(-c3ccc(OC)c4ccccc34)cc2=O)C(CC)(CC)C1=O | 1.56 µM | – | – | –
16 | 17.4 µM | 23.3 µM | 18.6 µM | 23.3 µM | – | – | – | – | – | CCCC1=C(O)c2c(oc(-c3cccc4ccccc34)cc2=O)C(CCC)(CCC)C1=O | – | inactive | – | inactive
17 | 1.03 µM | 1.55 µM | 1.55 µM | 1.03 µM | 2.06 µM | 1.55 µM | 43% | 2.3 µM | – | CCC1=C(O)c2c(oc(-c3cccc4ccccc34)cc2=O)C(CC)(CC)C1=O [2-(NAPHTHALEN-1-YL)-6,8,8-TRIETHYL DESMOSDUMOTIN B] | 0.77 µM | – | – | –
18 | 1.52 µM | 1.52 µM | 1.26 µM | 2.27 µM | 1.52 µM | 1.89 µM | 33% | 6.5 µM | – | CCC1=C(O)c2c(oc(-c3ccc4c(c3)OCCO4)cc2=O)C(CC)(CC)C1=O | 1.14 µM | – | – | –
19 | 20.5 µM | 5.63 µM | 18.7 µM | 15.9 µM | 21.7 µM | 17.4 µM | – | – | – | CCC1=C(O)c2c(oc(-c3cn(C)c4ccccc34)cc2=O)C(CC)(CC)C1=O | 2.81 µM | – | – | –
20 | 12.8 µM | 12.8 µM | 15.4 µM | 12.8 µM | 14.9 µM | 19.3 µM | – | – | – | CCC1=C(O)c2c(oc(-c3cnc4ccccc4c3)cc2=O)C(CC)(CC)C1=O | 14.9 µM | – | – | –
21 | 16.6 µM | 1.86 µM | 1.41 µM | 8.17 µM | 8.42 µM | 3.22 µM | – | – | – | CCC1=C(O)c2c(oc(-c3cccc4ccccc34)cc2=O)C(CC)(CC)C1=S | 2.7 µM | – | – | –
22 | 5.24 µM | 26.2 µM | 18.3 µM | 13.1 µM | 11.8 µM | 11.3 µM | – | – | – | CCC1=C(O)c2c(oc(-c3ccc4c(c3)OCO4)cc2=O)C(CC)(CC)C1=O | 17 µM | – | – | –
23 | 2.49 µM | 0.5 µM | 0.47 µM | 0.62 µM | 1.24 µM | 0.75 µM | 50% | 2.7 µM | – | CCC1=C(O)c2c(oc(-c3ccc(C)c4ccccc34)cc2=O)C(CC)(CC)C1=O | 0.27 µM | – | – | –
24 | 28 µM | 9.79 µM | 4.5 µM | 15.6 µM | 17.7 µM | – | – | – | – | CCC1=C(O)c2c(oc(-c3coc4ccccc34)cc2=O)C(CC)(CC)C1=O | 2.09 µM | – | – | –
25 | 10.8 µM | 4.77 µM | 9.13 µM | 7.68 µM | 14.5 µM | 11 µM | – | – | – | CCC1=C(OC)C(CC)(CC)c2oc(-c3cccc4ccccc34)c(Br)c(=O)c2C1=O | 9.96 µM | – | – | –
26 | 14.7 µM | 16.7 µM | 11.2 µM | 11.7 µM | 20.7 µM | 20.9 µM | – | – | – | CCC1=C(OC)C(CC)(CC)c2oc(-c3cccc4ccccc34)cc(=O)c2C1=O | 9.7 µM | – | – | –

Row | SMILES | GI50 (PC-3) | GI50 (A549) | GI50 (KB) | GI50 (HCT-8 [3]) | GI50 (HepG2 [4]) | GI50 (MCF7 [5]) | inhibition [7] | IC50 [8] | GI50 (DU-145) | GI50 [1] | Activity (MCF7 [2]) | Activity (HCT-8 [6]) | Activity (HepG2 [9])
27 | CCC1=C(O)c2c(oc(-c3cc4ccccc4c4ccccc34)cc2=O)C(CC)(CC)C1=O [6,8,8-TRIETHYL-2-(PHENANTHREN-9-YL) DESMOSDUMOTIN B] | 13.7 µM | 18.3 µM | 11.4 µM | 12.8 µM | – | 9.13 µM | – | – | – | 9.82 µM | – | – | –
